CXCR6 inh: CXCR6 receptor inhibitors, primary screen, cell-based, beta-arrestin, luminescence, CHO-K1 PathHunter, 1536-well; inhibition, % at 20 µM; hit rate 0.36% among 360,000; AID 602244, 2012; in the data active = inhibition above about 34%, passing the limit was not always enough;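 note: antagonist mode with CXCL16 agonist at 10 nM final; 0% = 10 nM CXCL16 with DMSO and 100% = unstimulated wells without agonist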
Target sequence (O00574 whole entry, looked up): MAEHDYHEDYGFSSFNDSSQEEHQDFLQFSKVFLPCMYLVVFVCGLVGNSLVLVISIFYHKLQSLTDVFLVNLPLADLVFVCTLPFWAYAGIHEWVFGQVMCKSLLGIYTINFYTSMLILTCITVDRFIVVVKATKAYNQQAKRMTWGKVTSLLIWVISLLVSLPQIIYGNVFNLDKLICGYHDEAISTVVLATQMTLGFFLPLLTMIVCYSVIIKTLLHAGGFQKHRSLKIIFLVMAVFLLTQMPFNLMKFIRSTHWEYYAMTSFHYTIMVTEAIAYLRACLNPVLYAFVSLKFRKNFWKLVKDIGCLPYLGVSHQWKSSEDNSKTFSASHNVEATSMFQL
m5-HT2A agonist: mouse Htr2a agonists via beta-arrestin recruitment, primary screen, cell-based, luminescence; CHO-K1 mHTR2A beta-arrestin complementation; percent of 30 µM serotonin response; hit rate 0.66% among 360,000; activation, % at 7.6 µM; 5-hydroxytryptamine receptor 2A (Mus musculus), P35363;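 active = activation above a run cutoff, the mean activation of all tested compounds plus 3 SD, cut at about 14% in these data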;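 note: 0% = plate median of compound wells and 100% = 30 µM serotonin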
APJ antagonist: antagonists of human apelin receptor APJ, primary screen, CHO-K1 cells, beta-arrestin complementation, luminescence. inhibition, % at 20 µM. P35414. AID 2521, 2010. hit rate 0.32% among 330,000;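 active = inhibition above about 40% at 20 µM, limit read from the data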;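 note: cells challenged with 10 nM apelin-13 agonist together with compound; plate controls were apelin-13 plus DMSO wells for no effect and DMSO wells lacking apelin-13 for full effect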
CCR6 antag: CCR6 receptor antagonists, primary screen, cell-based, CHO-K1, luminescence, beta-arrestin, uHTS; C-C chemokine receptor type 6 (Homo sapiens), P51684; CHO-K1 CCR6 PathHunter beta-arrestin, CCL20-stimulated; inhibition, % at 20 µM; hit rate 0.49% among 340,000; AID 493098, 2011;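 active = compounds whose inhibition of the agonist-driven luminescence signal at 20 µM reaches about 50%, limit read from the data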;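 note: cells stimulated with CCL20 at 14 nM final; plate controls were DMSO with CCL20 for no effect and DMSO without agonist for full effect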
NTR1 agonist: agonists of human NTR1, primary screen, imaging, U2OS cells, beta-arrestin-GFP, high content. NTR1-U2OS beta-arrestin-GFP spot imaging, agonist mode. activation, % at 20 µM. hit rate 0.17% among 330,000;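 active = activation at or above 40% of the spot to cytoplasm intensity ratio, with at least 20 cells analyzed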;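 note: 0% = DMSO without peptide and 100% = 100 nM NTR1 peptide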
APJ agonist: agonists of human apelin receptor APJ, primary screen, CHO-K1 cells, PathHunter beta-arrestin, luminescence; P35414; 0% DMSO wells, 100% apelin; activation, % at 20 µM; hit rate 0.11% among 330,000; AID 2520, 2010;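 active = activation more than six SD over the plate average, tested at 20 µM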;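 note: 0% = DMSO alone and 100% = apelin-13 at 10 nM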
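Test system: CHO-K1 APJ beta-arrestin complementation cell line. Amount: cell density 1000 per well. Controls: DMSO negative, 10 nM Apelin-13 positive. Signal: luminescent beta-gal fragment complementation, chemiluminescent substrate. Read-out basis: agonist-driven arrestin binding to APJ. Timing: compound stimulation 90 min at 25 °C, detection 60 min.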
Numbers without * were called inactive; / = no result shown. A selection: hits, their analogues and other compounds. The true share with any hit is near 1.5%.

SMILES	CXCR6 inh	m5-HT2A agonist	APJ antagonist	CCR6 antag	NTR1 agonist	APJ agonist
O=C(N/N=C/c1cccc2nccnc12)c1ccccc1O	39.6	-0.5	34.3	65.8*	-0.9	-9.6
CC(C)SC1=NC(C)(C)C=C(/C=C/c2ccc(Cl)cc2Cl)N1	14.4	1.5	1.0	50.8*	2.0	-8.8
CNC(=O)CSc1ncnc2c1cnn2-c1ccccc1	-6.1	-0.8	12.0	-2.3	0.3	-3.7
CC[C@H](C)[C@@H](C(=O)NCCCCCCCCCCC(=O)N1CCN(C(=O)OC(C)(C)C)CC1)n1cc(CCCCN=C(NC(=O)OC(C)(C)C)NC(=O)OC(C)(C)C)nn1	/	/	-32.8	/	62.8*	16.0
Cc1ccc(C(=C2C3C=CC2C2C(=O)NC(=O)C32)c2ccc(C)cc2)cc1 (centres undefined)	-5.1	-4.9	6.5	53.8*	15.4	-2.3
CC(NNC(=S)N1CCN(c2ccccn2)CC1)c1nccc2ccccc12 (centres undefined)	25.9	1.7	/	64.2*	/	/
CCS(=O)(=O)N1Cc2ccccc2CC1C(=O)Nc1cccc(S(=O)(=O)N(C)C)c1 (centres undefined)	-3.7	6.8	14.5	16.1	0.9	-3.0
Nc1nn(S(=O)(=O)c2ccccc2)cc1-c1ccc([N+](=O)[O-])cc1	-11.4	-1.6	-63.2	11.6	1.8	9.9*
CC(=O)OCCNc1cc(SC(C)C)c2nonc2c1[N+](=O)[O-]	10.1	3.0	5.0	18.0	2.1	-3.3
C=CCn1c(O)c(C2=c3ccccc3=NC2=O)c2ccccc21	71.6*	-9.6	27.2	90.7*	30.9	3.5
CC(C)CN(CCCNC(=O)CN1N=C(c2ccc(Cl)cc2)CCC1=O)CC(C)C	-0.1	0.4	-8.9	2.3	0.7	-4.1
CC(C)(C)c1cc(C(=O)NCC(=O)OCC(=O)c2cccc([N+](=O)[O-])c2)cc(C(C)(C)C)c1	33.5	-0.4	35.0	57.4*	2.6	-7.7
C=CCN(CC=C)C(=S)NC(=O)c1ccc(OC)cc1	8.5	4.4	17.5	23.7	1.1	-3.5
C#CCOCCOCCOCCNc1nc(N2CCN(C(=O)CCCCCCCCCCNC(=O)[C@H]([C@@H](C)CC)n3cc(CCCCN=C(N)N)nn3)CC2)nc(N2CCN(C(=O)CCCCCCCCCCNC(=O)[C@H]([C@@H](C)CC)n3cc(CCCCN=C(N)N)nn3)CC2)n1	/	/	26.6	/	0.3	70.8*
CCC(=O)OCOc1ccc(/C=C2/CCC(CN(C)C)C2=O)cc1 (centres undefined)	82.0*	2.5	/	89.9*	/	/
C=CCc1cccc(CNn2cnnc2)c1O	61.5*	-1.7	15.7	20.5	1.5	-4.2
COc1ccc([C@H]2CC(=O)C=C(c3cccc(OC)c3)C2)cc1	0.8	-1.2	17.4	11.2	12.2	-3.5
COC(=O)c1ccccc1NC1=C/C(=N\S(=O)(=O)c2cccs2)c2ccccc2C1=O	42.5*	-8.6	37.9	54.0*	1.4	-7.7
Cc1ccc(F)cc1NC(=O)CN1C(=O)NC2(CCCc3ccccc32)C1=O (centres undefined)	-12.1	-2.7	11.0	8.8	-0.8	4.2
Cc1noc(/C=C/c2cccs2)c1S(=O)(=O)N1CCC(C(=O)NCCCN2CCCC(C)C2)CC1 (centres undefined)	4.2	-9.0	-1.7	23.0	-0.7	-2.8
CC1=C(C(=O)OC(C)C)C(c2ccc3c(c2)OCO3)NC(=O)N1 (centres undefined)	-2.6	2.2	11.1	9.8	1.5	1.4
O=C(N/N=C/c1cc(Br)cc(Br)c1O)c1cccc(N2CCCC2=O)c1	-20.3	-4.6	-23.2	53.9*	4.9	-0.1
COCCN(C(=O)COC(=O)c1ccccc1Oc1ccccc1)c1c(N)n(Cc2ccccc2)c(=O)[nH]c1=O	11.4	-2.4	-17.2	27.4	0.7	-2.3
CCOCCn1c(CN2CCCCC2)nc2c1c(=O)n(C)c(=O)n2C	0.4	7.4	11.3	-6.7	3.9	-4.1
CCc1nnc(NS(=O)(=O)c2ccc(NS(=O)(=O)c3ccccc3[N+](=O)[O-])cc2)s1	-29.9	4.3	3.2	-2.1	1.5	-1.5
S=C(NNc1ccnc2cc(Cl)ccc12)Nc1ccc(Cl)cc1Cl	17.6	-10.4	8.1	54.4*	17.1	4.6
FC(F)(F)c1cc(CCN2CCNC[C@H]2Cc2cccc3ccccc23)cc(C(F)(F)F)c1	-3.7	-0.4	24.1	-1.6	50.6*	-6.9
Cc1ccc(S(=O)(=O)c2ccc([N+](=O)[O-])o2)cc1	97.3*	-9.8	/	103.1*	/	/
COc1ccc2cc3c(N)nn(C(=O)C4CCC(C(C)(C)C)CC4)c3nc2c1 (centres undefined)	-3.9	0.8	-50.7	-12.9	42.0*	-2.4
O=C1/C(=C\c2ccc(O)cc2)SC(=S)N1/N=C/c1ccc(O)cc1	47.1*	-11.2	30.0	66.2*	-2.0	-7.1
